Compounds with a hit are over-represented: about 3.7% of the library has one in this group of screens.
CHOP UPR activ – activators of apoptotic arm of unfolded protein response (CHOP); CHO-CHOP luciferase reporter, UPR activation, luminescence; percent of tunicamycin response over DMSO baseline; activation, % at 10 µM; 330,000 tested, 0.34% active;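 active = at 10 µM dose, activation of 40% or more, normalized to positive control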
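System: CHO-CHOP luciferase reporter cell line; amount: 500 cells/well; buffer or medium: F12 medium containing 10% fetal bovine serum; incubation: 6 h compound exposure at 37 °C after overnight seeding; measured by: luciferase luminescence after 10 min with Steady-Glo reagent; evaluation: % reporter activation, DMSO baseline versus tunicamycin full activation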
MDM2 E3 inh – inhibitors of human Mdm2 E3 ubiquitin ligase; AID 1230; 210,000 tested, 0.11% active; signal enhancement, % at 5 µM; cell-based MDM2 ubiquitination luciferase reporter, 2 h; 0 = plate control, 100 = twice control, blank-subtracted; Q00987;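 active = signal enhancement of 30% or more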;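 note: luminescence tracks abundance of the self-degrading MDM2-luciferase fusion protein; higher signal means inhibition of MDM2 E3 ligase activity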
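Test system: mammalian cells stably expressing self-ubiquitinating, self-degrading MDM2 E3–luciferase fusion; Amount: 2000 cells in each well; Medium: DMEM; Schedule: 4 h settle plus 2 h compound, 37 °C; Technique: SteadyLite luciferase luminescence after 15 min room-temperature reagent incubation; Benchmarks: plate control and blank wells.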
Mdm2 MdmX PPI – human Mdm2/MdmX binding inhibition | O15151+Q00987 | SaOS-2 split-luciferase Mdm2/MdmX complementation, luminescence | inhibition, % at 8 µM | 330,000 tested, 3% active | AID 485346;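 active = inhibition of at least 50% at 8 µM in the primary screen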
Target sequence (O15151 whole entry, looked up): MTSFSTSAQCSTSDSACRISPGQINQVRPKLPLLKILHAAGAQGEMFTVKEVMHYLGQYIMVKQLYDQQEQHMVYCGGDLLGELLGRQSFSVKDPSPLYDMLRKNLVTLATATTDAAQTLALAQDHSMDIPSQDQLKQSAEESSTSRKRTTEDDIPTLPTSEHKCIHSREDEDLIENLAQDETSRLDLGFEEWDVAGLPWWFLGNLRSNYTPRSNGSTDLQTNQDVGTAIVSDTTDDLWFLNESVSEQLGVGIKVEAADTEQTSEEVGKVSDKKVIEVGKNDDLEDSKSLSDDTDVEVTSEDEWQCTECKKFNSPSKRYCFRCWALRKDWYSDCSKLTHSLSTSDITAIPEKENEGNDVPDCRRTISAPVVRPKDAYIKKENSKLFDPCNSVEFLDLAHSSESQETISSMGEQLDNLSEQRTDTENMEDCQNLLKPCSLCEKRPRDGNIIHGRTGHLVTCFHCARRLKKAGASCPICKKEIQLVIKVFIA
Target sequence (Q00987 whole entry, looked up): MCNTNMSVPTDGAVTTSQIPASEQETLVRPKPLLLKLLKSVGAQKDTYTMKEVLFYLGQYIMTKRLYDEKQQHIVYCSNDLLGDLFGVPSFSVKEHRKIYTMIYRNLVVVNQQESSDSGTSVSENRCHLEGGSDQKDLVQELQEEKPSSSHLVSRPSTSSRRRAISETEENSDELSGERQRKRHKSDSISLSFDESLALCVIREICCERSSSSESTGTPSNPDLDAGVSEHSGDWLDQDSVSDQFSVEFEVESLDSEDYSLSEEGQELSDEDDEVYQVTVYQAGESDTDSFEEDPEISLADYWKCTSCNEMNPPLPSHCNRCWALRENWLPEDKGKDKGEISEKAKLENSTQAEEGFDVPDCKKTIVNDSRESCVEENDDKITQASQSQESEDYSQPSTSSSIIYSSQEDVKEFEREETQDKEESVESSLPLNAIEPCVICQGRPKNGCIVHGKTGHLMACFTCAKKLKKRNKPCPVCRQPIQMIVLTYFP
B2AR ag – agonists of human beta-2 adrenergic receptor inducing internalization; P07550; Am2.2-beta2AR cells, FAP receptor internalization, flow cytometry; response, % (test concentration not listed); 340,000 tested, 0.43% active; AID 504454;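 active = response above a set limit, near 3 SD of response in nonfluorescent compounds, cut at about 42% in these data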
Dynein transport – blocks dynein driven cargo transport along microtubules; 3617.4 mouse cells, GR-EGFP nuclear translocation imaging; test concentration mostly 20 µM; stimulated with dexamethasone, 1 µM; hits give low values; z-score, hits read low; 220,000 tested, 0.47% active;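 active = plate z-score of nuclear minus cytoplasmic receptor signal below a set negative limit, without overly bright fluorescence or cell loss, cut at about -3.5 in these data, passing the limit was not always enough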;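 note: z-score of nuclear minus cytoplasmic ring GR-EGFP intensity difference per well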
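Buffer or medium: tet-free medium with charcoal-stripped serum / Also added: dexamethasone agonist, 1.0 µM final, for 30 min / Timing: induction 48 h, compound 1 h, agonist 30 min / Measured by: high-content fluorescence imaging after fixation / Read-out: nuclear-to-cytoplasmic GR-EGFP distribution per well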
UPR XBP1 act – adaptive UPR (XBP1) activation. AID 463104. 330,000 tested, 0.33% active. CHO-XBP1 luciferase reporter, IRE1-XBP1 UPR activation, luminescence; percent of tunicamycin response, DMSO as zero. activation, % at 20 µM;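 active = versus positive control, 20 µM dose yields 30% or more activation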
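Assay system: CHO-XBP1 luciferase reporter cells; Schedule: 6 h treatment, 37 °C; Detection: glow luminescence from Steady-Glo reagent; Benchmarks: high control tunicamycin 10 µg/mL final, low control DMSO vehicle only.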
Dynein confirm – dynein cargo transport inhibition, confirmation. shares compounds with Dynein transport. 3617.4 GR-EGFP nuclear translocation imaging, dexamethasone-induced. calls only at 20 µM. 1,000 tested, 69% active;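 active = inhibition of receptor movement into the nucleus at or above a set limit in both runs, with normal cell brightness and cell count; inconclusive = limit reached in only one run, brightness and count normal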;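 note: dexamethasone at 1 µM final in well for 30 min; nuclear minus cytoplasmic GR-EGFP mean intensity difference in channel 2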
UPR CHOP confirm – confirmation of apoptotic unfolded protein response (CHOP) activators; shares compounds with CHOP UPR activ; CHO-CHOP cells, CHOP-luciferase reporter luminescence; percent of tunicamycin response, DMSO as zero; activation, % at 10 µM; 1,000 tested, 64% active; AID 463112; in the data active = activation above about 33%
Mdm2-MdmX conf – human Mdm2/MdmX binding inhibition, confirmed | shares compounds with Mdm2 MdmX PPI | luminescent assay | inhibition, % at 8 µM | 10,000 tested, 55% active | AID 489028; in the data active = inhibition above about 40%
FLuc counter – full-length luciferase inhibition in Mdm2/MdmX counter-screen; 6,200 tested, 77% active; inhibition, % at 8 µM; SaOS-2 full-length luciferase counterscreen, luminescence; shares compounds with Mdm2 MdmX PPI;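 active = mean inhibition at 8 µM reaching about 37%, which flags the compound as non-specific, limit read from the data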;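 note: p53-null SaOS-2 cells with luciferase driven by a doxycycline-inducible promoter; compound on cells about two nights before reading with doxycycline added after day one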
Large screens that a line does not name were inactive (follow-up assays come after a bar, where shown).

Oc1cccc(/C=N/Nc2ncnc3c2ncn3Cc2ccccc2)c1	none
COc1ccc(-c2cc(C(F)(F)F)n3nc(C(=O)Nc4cc(C)on4)cc3n2)cc1OC	none
C#CC(=O)N(c1cc(OC)ccc1OC)C(C(=O)NC1CCCC1)c1cccs1 (stereo unspecified)	Mdm2 MdmX PPI 100, Dynein transport -5.1 | Dynein confirm active | Mdm2-MdmX conf 100 | FLuc counter 52
CC1(C)CC(=O)C2=C(C1)OC1=C(C(=O)CC(C)(C)C1)C2c1ccc(O)cc1O	CHOP UPR activ 208, Mdm2 MdmX PPI 100, B2AR ag 93 | Dynein confirm active | UPR CHOP confirm inactive | Mdm2-MdmX conf 83 | FLuc counter 50
S=c1[nH]nc(-c2cc(-c3ccccc3)n[nH]2)n1/N=C/C(Br)=C/c1ccccc1	CHOP UPR activ 109, Mdm2 MdmX PPI 100, Dynein transport -4.3 | Dynein confirm inconclusive | UPR CHOP confirm 130 | Mdm2-MdmX conf 84 | FLuc counter inactive
Cn1c(=O)c(Nc2ccc(Cl)cc2)c2c3c(cccc31)C(=O)c1ccccc1-2	Mdm2 MdmX PPI 51 (no result: B2AR ag) | Dynein confirm active | Mdm2-MdmX conf inactive
O=C1C=CC(O)(c2cc(=O)c3c(O)cc(O)cc3o2)C=C1	Mdm2 MdmX PPI 99, B2AR ag 45, Dynein transport -6.7 (no result: MDM2 E3 inh) | Dynein confirm active | Mdm2-MdmX conf 66 | FLuc counter 48
O=c1c(Cl)cc(Cl)nn1-c1ccccc1	Mdm2 MdmX PPI 55, Dynein transport -3.5 | Dynein confirm active | Mdm2-MdmX conf inactive
Cc1ccc(NC(=O)C(=Cc2ccc(C(=O)O)cc2)C(=O)Nc2ccc(C)cc2C)c(C)c1	Mdm2 MdmX PPI 100, Dynein transport -6 | Dynein confirm active | Mdm2-MdmX conf 99 | FLuc counter 52
CCCCCOc1ccc(NC2=CC(=O)CCC2)cc1	none (no result: MDM2 E3 inh, Dynein transport)
O=C(C1CCN(S(=O)(=O)c2cccc3cccnc23)CC1)N1CCCCC1	none (no result: MDM2 E3 inh, Dynein transport)
Cc1onc(-c2c(F)cccc2Cl)c1C(=O)N(C)C1CCCCC1	none (no result: MDM2 E3 inh, Dynein transport)
C#CC(=O)N(c1ccc(OC)cc1OC)C(C(=O)NC1CCCC1)c1cccs1 (stereo unspecified)	Mdm2 MdmX PPI 89, Dynein transport -4.4 | Dynein confirm active | Mdm2-MdmX conf 100 | FLuc counter 51
COc1ccc(CNCc2cc3c(C(C)(C)C)nn(-c4ccccc4)c3[nH]c2=O)cc1	none
Cc1occc1C(=O)NNC(=O)Nc1ccc([N+](=O)[O-])cc1	none
O=C1CN(C(=O)COC(=O)CCC(=O)c2ccc(F)cc2)c2ccccc2N1	none (no result: MDM2 E3 inh, Dynein transport)
COc1ccccc1C1NC(=O)NC(C)=C1C(=O)OC1CCC(C)CC1 (stereo unspecified)	none (no result: MDM2 E3 inh, Dynein transport)
CN1C(=O)C(O)(CC(=O)/C=C\c2ccc3c(c2)OCO3)c2ccccc21 (stereo unspecified)	Mdm2 MdmX PPI 55, Dynein transport -4.6 | Dynein confirm active | Mdm2-MdmX conf inactive
O=C(CCl)N(c1ccc(Cl)cc1)c1c[nH]c2ccccc12	Mdm2 MdmX PPI 69, B2AR ag 69, Dynein transport -5.3 | Dynein confirm active | Mdm2-MdmX conf 100 | FLuc counter 52
COc1ccc(C(C)=O)cc1COC(=O)CSCC(=O)Nc1ccc(C)cc1	none (no result: MDM2 E3 inh, Dynein transport)
O=C(CCl)N1CCN2C(=O)c3ccccc3C12c1ccc(Cl)cc1 (stereo unspecified)	Mdm2 MdmX PPI 100, Dynein transport -4.6 | Dynein confirm active | Mdm2-MdmX conf 48 | FLuc counter inactive
C[C@H](NC(=O)c1nc[nH]c1C(=O)N[C@@H](Cc1ccccc1)C(=O)OC(C)(C)C)C(=O)OC(C)(C)C	none
O=C(Nc1cccc(-c2nc3ccccc3s2)c1)c1cc(-n2cnnc2)ccc1Cl	none
O=c1[nH]c2ccccc2c2oc(CCl)nc12	Mdm2 MdmX PPI 78, Dynein transport -4.1 | Dynein confirm inconclusive | Mdm2-MdmX conf 52 | FLuc counter 54
O=CN/C=C/c1cccc(O)c1	none (no result: CHOP UPR activ, MDM2 E3 inh, Mdm2 MdmX PPI, Dynein transport, UPR XBP1 act)
O=C(CCl)N1N=C(c2cccs2)CC1c1ccco1 (stereo unspecified)	CHOP UPR activ 59, Mdm2 MdmX PPI 100, Dynein transport -4.7 | Dynein confirm active | UPR CHOP confirm 34 | Mdm2-MdmX conf 99 | FLuc counter 53
O=c1cc(N2CCCCC2)c(-c2ccccc2)nn1Cc1ccc(Cl)cc1	none
CC(C)CCn1nnnc1CN1CCN(C(=O)c2ccco2)CC1	none (no result: MDM2 E3 inh, Dynein transport)
CC1=CC(=O)C(C(C)C)=C/C1=N/OS(=O)(=O)c1ccccc1	Mdm2 MdmX PPI 100, Dynein transport -4.2 | Dynein confirm inactive | Mdm2-MdmX conf inactive | FLuc counter 42
CC(C)N1C/C(=C/c2ccsc2)C(=O)/C(=C/c2ccsc2)C1	CHOP UPR activ 95, Mdm2 MdmX PPI 92, Dynein transport -3.8 | Dynein confirm active | UPR CHOP confirm 91 | Mdm2-MdmX conf inactive
COc1ccc(C(=O)/C=C/c2ccccc2)c(OC)c1	none
COC(=O)c1cc(=O)n(-c2ccc(C(F)(F)F)cc2)[nH]1	none
COC(=O)c1ccc(/C=C/C(=O)c2cccc(OC)c2)cc1	none
Cn1c(N)c(C(=O)CSc2nc3ccccc3c(=O)n2CCCN2CCOCC2)c(=O)n(C)c1=O	none
COc1ccccc1-c1cc(C(F)(F)F)nc(S(C)(=O)=O)n1	CHOP UPR activ 136, Mdm2 MdmX PPI 97, B2AR ag 58, Dynein transport -4.6 | Dynein confirm active | UPR CHOP confirm 266 | Mdm2-MdmX conf 79 | FLuc counter 53
CN(CC(=O)Nc1ccc(F)cc1)C(=O)CCc1nc2sc3c(c2c(=O)[nH]1)CCCC3	none (no result: MDM2 E3 inh, Dynein transport)
Cc1cccc(NC(=S)N=Nc2c(O)n(CN3CCOCC3)c3ccccc23)c1C	none
